From PMC8112392 (Science signaling, 2021)
Entries after “also recorded” stand apart in the source; their conditions may differ. Like-named read-outs stand apart in the source and are kept apart here.

Columns and labels:
Tlp10^LBD = assay: Glycan and small molecule array binding of purified Tlp10 LBD; set-up: species or system C. jejuni; settings: for interaction of Tlp10^LBD with complex glycans: glycan array; for array: binding to Tlp10^LBD on glycan / small molecule array
Tlp10^LBD wild type [1] = target: T1, Tlp10^LBD wild type (Campylobacter jejuni, UniProt Q0PCA6); assay type: binding; settings: competition SPR, compounds at 10x KD
C. jejuni 11168-O [2] = assay type: cell-based; settings: nutrient-depleted chemotaxis assay, 2 mM ligand
C. jejuni 11168-O [3] = assay: μ-Slide chemotactic cell migration visualisation; assay type: cell-based; settings: time-lapse imaging, 10 mM ligand
How it was run: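 Wild-type, Δtlp10 and complemented C. jejuni 11168-O cells are FITC-labelled. In a μ-Slide, the left reservoir holds bacterial suspension, and the right reservoir and transition zone hold PBS. Once cells near the transition zone, isoleucine or arginine is added to the right reservoir (final 10 mM). In the sequential test, arginine is added at 20 sec after partial migration toward isoleucine. Migration is recorded by time-lapse video at 40× magnification.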

Tlp10^LBD N120A = Tlp10^LBD N120A (Campylobacter jejuni, UniProt Q0PCA6, N120A); assay: biochemical; assay type: binding, C. jejuni
Tlp10^LBD H193A = Tlp10^LBD H193A (Campylobacter jejuni, UniProt Q0PCA6, H193A); assay: biochemical; assay type: binding, C. jejuni
Tlp10^LBD wild type [4] = target: T1, Tlp10^LBD wild type; assay: biochemical; assay type: binding; settings: for Kd: SPR, n = 3; for SPR: binding to Tlp10^LBD by SPR
Tlp10^LBD Y70A = Tlp10^LBD Y70A (Campylobacter jejuni, UniProt Q0PCA6, Y70A); assay: biochemical; assay type: binding, C. jejuni
Tlp10^LBD N115A = Tlp10^LBD N115A (Campylobacter jejuni, UniProt Q0PCA6, N115A); assay: biochemical; assay type: binding, C. jejuni
[5] = test system: C. jejuni 11168-O adherence to Caco-2, HCT116 and HCT116MUC1 cells; assay: Adherence of C. jejuni to cultured human cells with glycan competition; assay type: cell-based; settings: 11168-O wild-type and Δtlp10^LBDc strains, 5 mM glycan
C. jejuni 11168-O [6] = assay: μ-Slide chemotaxis cell enumeration assay; assay type: cell-based; settings: 10 mM chemoeffector
How it was run: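 Wild-type, Δtlp10LBD and complemented strains are harvested from MHA plates into PBS, adjusted to OD600 1 and mixed 1:1 (vol:vol) with 1% LMT. The opposite μ-Slide reservoir holds chemoeffector (final 10 mM) in LMT (final 0.35%). Slides are incubated 3 h at 42°C, microaerobic. Cells in the chemoeffector reservoir are enumerated by viable count. Three biological repeats are run, each in triplicate.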

C. jejuni 11168-O [7] = assay: Biofilm assay; assay type: cell-based; settings: 10 mM galactose
[8] = KD Tlp10^LBD Wild-type, Table 2, mean ± s.d.
[9] = KD, wild-type Tlp10^LBD, mean ± SD
[10] = read-out: KD Tlp10^LBD N120A, SPR, mean ± s.d., n = 3
[11] = read-out: KD Tlp10^LBD H193A, SPR, mean ± s.d., n = 3
[12] = read-out: KD Tlp10^LBD Wild-type, Table 2, mean ± s.d.
[13] = read-out: KD Tlp10^LBD Y70A, SPR, mean ± s.d., n = 3
[14] = read-out: KD Tlp10^LBD N115A, SPR, mean ± s.d., n = 3

Compound | ligand-binding site on Tlp10^LBD (Tlp10^LBD wild type [1]) | Tlp10-mediated chemotactic response type (C. jejuni 11168-O [2]) | migration of Δtlp10^LBD strain towards ligand compared to wild-type (C. jejuni 11168-O [2]) | Kd (Tlp10^LBD N120A) [µM] | array (Tlp10^LBD) | Kd (Tlp10^LBD H193A) [µM] | Kd (Tlp10^LBD wild type [4]; [8]) [µM] | Kd (Tlp10^LBD wild type [4]; [9]) [µM] | SPR (Tlp10^LBD wild type [4]) | Kd (Tlp10^LBD Y70A) [µM] | Kd (Tlp10^LBD N115A) [µM] | migration of Δtlp10^LBD cells toward ligand compared with wild-type (C. jejuni 11168-O [6]) | further results
CC(=O)N[C@@H](C=O)[C@@H](O[C@@H]1O[C@H](CO)[C@H](O)[C@H](O)[C@H]1O)[C@H](O[C@@H]1O[C@@H](C)[C@@H](O)[C@@H](O)[C@@H]1O)[C@H](O)CO [Lewis^a antigen] |  |  |  |  |  |  |  |  |  |  |  |  | interaction of Tlp10^LBD with complex glycans (Tlp10^LBD): interacted
N=C(N)NCCC[C@H](N)C(=O)O [arginine] | site A | repellent response | increase in migration | 50.1 ± 8 | + | 29 ± 8 | 27.9 ± 3 | 27.9 ± 3 | + | 19.1 ± 12 | 41.9 ± 12 |  | Tlp10-mediated chemotactic response type (C. jejuni 11168-O [3]): chemorepellent response
N[C@@H](CC(=O)O)C(=O)O [aspartate] | both site A and site B with a preference for site B | attractants |  | 48 ± 7 | + | 30.9 ± 9 | 32.3 ± 10 | 32.3 ± 10 | + | 38.9 ± 11 | 29.5 ± 8 |  | 
C[C@H](O)[C@@H](O)[C@@H](O)[C@H](O)C=O [fucose] | site B | attractants |  | 19.2 ± 4 | + | 28 ± 3 | 30 ± 4.1 | 30 ± 4.1 | + | 34 ± 7 | 22 ± 2 | decreased | effect on adherence to all cell lines tested [5]: suppressed the adherence; also recorded: less effective than that by galactose; Tlp10-mediated chemotactic response type (C. jejuni 11168-O [6]): attractant response
O=C[C@H](O)[C@@H](O)[C@@H](O)[C@H](O)CO [galactose] | site B | repellent | One-log increase in migration |  | + |  |  |  | + |  |  | increased | effect on adherence to all cell lines tested [5]: suppressed the adherence; reduction of biofilm formation compared to untreated cells (C. jejuni 11168-O [7]; wild-type C. jejuni 11168-O): up to 46%; change in biofilm formation (C. jejuni 11168-O [7]; Δtlp10^LBD mutant): no significant change; Tlp10-mediated chemotactic response type (C. jejuni 11168-O [6]): repellent response
CC[C@H](C)[C@H](N)C(=O)O [isoleucine] | site A | attractants |  | 51.2 ± 1.2 | + | 30.8 ± 7 | 37.9 ± 7 | 37.9 ± 7 | + | 28.1 ± 6 | 48.1 ± 5 |  | Tlp10-mediated chemotactic response type (C. jejuni 11168-O [3]): chemoattractant response
O=C(O)CC(O)C(=O)O (stereo not shown) [malate] | site B | attractants |  | 215 ± 31 |  | 161 ± 23 | 168 ± 19 | 168 ± 19 | + | 184 ± 14 | 176 ± 10 |  | 
OC[C@H]1OC(O)[C@@H](O)[C@@H](O)[C@@H]1O (stereo partly shown) [mannose] | site B | attractants |  | 46.4 ± 12 | + | 32.1 ± 12 | 39.6 ± 9 | 39.6 ± 9 | + | 43.3 ± 3 | 52.1 ± 10 | decreased | Tlp10-mediated chemotactic response type (C. jejuni 11168-O [6]): attractant response
c1ncc2nc[nH]c2n1 [purine] | site A |  | not significantly affected | 34 ± 3 | + | 19 ± 2 | 21 ± 6 | 21 ± 6 | + | 16 ± 1 | 29 ± 8 |  | 
CC(=O)N[C@H]1[C@H]([C@H](O)[C@H](O)CO)OC(O)(C(=O)O)C[C@@H]1O (stereo partly shown) [sialic acid] | site B |  |  | 37.1 ± 6 | + | 20.4 ± 9 | 29.3 ± 6.9 | 29.3 ± 6.9 | + | 24.1 ± 7 | 34.9 ± 13 | No significant differences | 
Cc1ncc(C[n+]2csc(CCO)c2C)c(N)n1 [thiamine] | both site A and site B with a preference for site B | repellent response | increase in migration | 58.3 ± 9 | + | 50.6 ± 6 | 59.4 ± 13 | 59.4 ± 13 | + | 62 ± 17 | 49.2 ± 10 |  | 
O=C(O)CCC(=O)C(=O)O [α-ketoglutarate] | site A |  | not significantly affected |  |  |  |  |  | + |  |  |  | Kd (Tlp10^LBD N120A; [10]): 580 ± 43 µM; Kd (Tlp10^LBD H193A; [11]): 370 ± 63 µM; Kd (Tlp10^LBD wild type [4]; wild-type Tlp10^LBD, mean ± SD): 403 ± 13 µM; Kd (Tlp10^LBD wild type [4]; [12]): 403 ± 13 µM; Kd (Tlp10^LBD Y70A; [13]): 385 ± 40 µM; Kd (Tlp10^LBD N115A; [14]): 630 ± 27 µM
Fucα1–2Galβ1–3GalNAcβ1–4(Neu5Acα2–3) Galβ1–4Glc [human ganglioside GM1] |  |  |  |  |  |  |  |  |  |  |  |  | interaction of Tlp10^LBD with complex glycans (Tlp10^LBD): interacted
fumarate | site A | attractants |  |  | + |  |  |  | + |  |  |  | Kd (Tlp10^LBD N120A; [10]): 317 ± 34 µM; Kd (Tlp10^LBD H193A; [11]): 213 ± 59 µM; Kd (Tlp10^LBD wild type [4]; wild-type Tlp10^LBD, mean ± SD): 282 ± 68 µM; Kd (Tlp10^LBD wild type [4]; [12]): 282 ± 68 µM; Kd (Tlp10^LBD Y70A; [13]): 185 ± 25 µM; Kd (Tlp10^LBD N115A; [14]): 242 ± 30 µM
rhamnose | site B |  | not significantly affected |  | + |  |  |  | + |  |  | No significant differences | Kd (Tlp10^LBD N120A; [10]): 17.9 ± 3.7 µM; Kd (Tlp10^LBD H193A; [11]): 9.8 ± 0.95 µM; Kd (Tlp10^LBD wild type [4]; [12]): 11.1 ± 2 µM; Kd (Tlp10^LBD Y70A; [13]): 8.2 ± 3 µM; Kd (Tlp10^LBD N115A; [14]): 18.2 ± 1.9 µM
